Here are results for four compounds from publication PMC5093073 (Cancer prevention research (Philadelphia, Pa.), 2016).

Assay [1] has as its system COX-1 in human washed platelets. In words: Prostanoid. It is filed as cell-based. Particulars: 100 nM inhibitor; for effect on TxB2 synthesis by washed platelets: platelets without A549 cells.
The test system of assay [2] is COX-derived PGE2 in A549 lung adenocarcinoma cells. In words: PGE2 biosynthesis from [2H8]AA in A549 cells. It is filed as cell-based, human. As to conditions: for inhibition of PGE2 synthesis: IL-1β-activated A549, 100 nM inhibitor. The method, boiled down:
(§1)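 Cells grown in DMEM with 10% FBS at 37°C, 5% CO₂, then given 1 ng/ml IL-1β for 24 h at 90% confluence to induce COX-2. In albumin-free medium, cells were preincubated for 30 min at 37°C with graded concentrations of test compound. Then 2.0 µM [²H₈]AA was added for 15 min, and the medium was harvested for GC/NICI/MS measurement of [²H₈]-PGE₂.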

Assay [3] has as its system COX-derived PGE2 in HT-29 colon cancer cells. Put plainly: PGE2 biosynthesis from [2H8]AA in HT-29 cells. The assay is classed as cell-based. As to conditions: Homo sapiens, HT-29, read-out: IC50 for inhibition of PGE2 biosynthesis.
Assay [4] deals with adenocarcinoma metastasis. Particulars: cited from earlier work.
For assay [5], the system named is COX-derived PGE2 in H2122 lung adenocarcinoma cells. In words: PGE2 biosynthesis from [2H8]AA in H2122 cells. The assay is classed as cell-based, human. Put shortly:
as §1

Assay [6] addresses T1, COX-2 (Homo sapiens, UniProt P35354).
T1 sequence (P35354 18-604): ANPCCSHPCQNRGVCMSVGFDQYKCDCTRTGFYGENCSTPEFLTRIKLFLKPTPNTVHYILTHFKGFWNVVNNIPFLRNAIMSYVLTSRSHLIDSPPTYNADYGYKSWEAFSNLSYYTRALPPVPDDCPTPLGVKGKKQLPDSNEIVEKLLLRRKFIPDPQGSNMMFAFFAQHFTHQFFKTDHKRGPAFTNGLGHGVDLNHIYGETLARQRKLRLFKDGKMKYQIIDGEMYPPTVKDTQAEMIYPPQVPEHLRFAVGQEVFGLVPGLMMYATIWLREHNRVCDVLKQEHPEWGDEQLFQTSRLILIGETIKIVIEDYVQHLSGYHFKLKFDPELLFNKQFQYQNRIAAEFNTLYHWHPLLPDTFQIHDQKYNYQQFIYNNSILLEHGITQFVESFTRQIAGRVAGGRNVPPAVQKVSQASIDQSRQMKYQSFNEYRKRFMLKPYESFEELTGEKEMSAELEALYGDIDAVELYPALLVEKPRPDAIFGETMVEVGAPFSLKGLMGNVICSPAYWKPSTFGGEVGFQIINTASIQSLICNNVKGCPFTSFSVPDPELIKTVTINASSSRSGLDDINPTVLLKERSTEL
It is filed as cell-based. Particulars: IL-1β-activated A549, pretreated with 100 µM aspirin.

The subject of assay [7] is COX-derived PGE2 in HCC827 lung adenocarcinoma cells. Put plainly: PGE2 biosynthesis from [2H8]AA in HCC827 cells. The assay is classed as cell-based. As to conditions: Homo sapiens, HCC827, read-out: IC50 for inhibition of PGE2 biosynthesis.
The subject of assay [8] is platelet-A549 cell aggregates. The assay is classed as cell-based, human. Particulars: platelets from blood treated with 100 µM aspirin 40 min, washed, ADP-activated.
Assay [9] relates to COX-derived PGE2 in HCA-7 colon cancer cells. In words: PGE2 biosynthesis from [2H8]AA in HCA-7 cells. It is filed as cell-based. Particulars: Homo sapiens. The method, boiled down: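 HCA-7 cells were grown in DMEM with 10% FBS at 37°C, 5% CO₂, without IL-1β activation. In albumin-free medium, cells were preincubated for 30 min at 37°C with test compound. Then 2.0 µM [²H₈]AA was added and incubation continued for 15 min. The harvested medium was analysed by GC/NICI/MS for [²H₈]-PGE₂.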

Assay [10] relates to platelet TxB2 production. Put plainly: Serum thromboxane B2 levels in healthy volunteers. The assay is classed as in vivo, human. As to conditions: aspirin 81 mg daily 2 weeks.
In assay [11] the test system is systemic PGE2 biosynthesis. Put plainly: Urinary PGE-M. The assay is classed as in vivo, human. Particulars: for reduction in extra-platelet PGE2 production: corrected for platelet-derived PGE2, aspirin 81 mg daily 2 weeks; for reduction of urinary PGE-M levels: aspirin 81 mg daily 2 weeks.
For assay [12], the system named is systemic PGE2 biosynthesis. Particulars: ibuprofen 800 mg 4 times daily; cited from earlier work.

Entries after “also recorded” stand apart in the source; their conditions may differ. Read-outs that look alike come from different tables or passages of the source.

Take `CS(=O)(=O)Nc1ccc([N+](=O)[O-])cc1OC1CCCCC1` [NS-398]: in assay [1], the “effect on PGE2 production in washed platelets” value is “does not block” and the “effect on TxB2 synthesis by washed platelets” value is listed as “did not inhibit; also recorded: does not block”. Further, the “inhibition of PGE2 synthesis” value in assay [2] is given as “fully blocks”.
On to `CC(=O)Oc1ccccc1C(=O)O` [aspirin, acetyl salicylic acid], for which the IC50 in assay [3] came out at 8.9 ± 1.2 µM; in assay [5] (Homo sapiens, NCI-H2122, read-out: IC50 for inhibition of PGE2 biosynthesis), 15 ± 1.3 µM; in assay [2] (Homo sapiens, A549, read-out: IC50 for inhibition of PGE2 biosynthesis), 7.2 ± 1.1 µM; in assay [7], 22.5 ± 3.2 µM; in assay [9] (HCA-7, read-out: IC50 for inhibition of PGE2 biosynthesis) it was 3.9 ± 0.7 µM. The “hazard ratio for later metastasis” value in [4] (adenocarcinomas other than those of the colon) is recorded as 0.47; in [4] (colon cancers, no metastasis at diagnosis, 95% CI 0.03–0.56, p=0.007) it was 0.13. For the same compound, in assay [4] (patients who develop cancer while receiving aspirin), the “reduction of development of metastases” value is 69%. Further, the “blockade of COX-2 labeling by fluorocoxib A” value in assay [6] is “effectively blocked COX-2 labeling; also recorded: inhibited COX-2 associated fluorocoxib A fluorescence”. Moreover, in assay [8], the “COX-2 protein expression in A549 cells” value is listed as “still upregulated”. In assay [8], the “PGE2 production by platelet-A549 aggregates” value is listed as “significantly inhibited; also recorded: effectively blocked”. Also, the “reduction of serum thromboxane B2 levels” value in [10] was found to be 96.6%. Besides, the results for the “reduction in extra-platelet PGE2 production” value in assay [11] (females) and in [11] (males) were 55.4% and 38.6%, respectively. Besides, the “reduction of urinary PGE-M levels” value in [11] (healthy females) was 56%; in assay [11] (healthy males), 39%.
`CC(C)Cc1ccc(C(C)C(=O)O)cc1` (stereo not drawn) [ibuprofen]: the “reduction of PGE2 production in humans” value in assay [12] was 63%.
Consider `Cc1onc(-c2ccccc2)c1-c1ccc(S(N)(=O)=O)cc1` [valdecoxib], for which the “inhibition of PGE2 synthesis” value in [5] (H2122, 100 nM inhibitor) was “fully inhibited”; in assay [2], “fully inhibited”. For the same compound, the “effect on TxB2 synthesis by washed platelets” value in [1] is on record as “no effect”. Moreover, in [9] (HCA-7, read-out: inhibition of PGE2 synthesis), the inhibition at 0.1 µM is 60%.
